Data on 16 compounds can be found in ChEMBL document CHEMBL5360548, “Fatty acids as molecular carriers in cleavable antifungal conjugates” (Eur J Med Chem, 2023).

Converted amounts (≈) assume the structure as drawn. The source made the active and inactive calls. No cut-off for these calls is given here.

Data set [1] can be described thus: Induction of hemolysis in human RBC incubated for 30 mins by absorbance based microplate reader analysis. The settings on record: human red blood cells (erythrocytes). In kind it is toxicity, cell-based, Erythrocyte. Summed up:
(§1)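 Human erythrocytes at 2 × 10^7 cells mL-1 in saline, exposed to two-fold dilutions from DMSO stocks (final 200–0.4 µg mL-1), 37 °C, 30 min, then centrifuged. Hemoglobin in supernatant read at A540. Percent hemolysis scaled between DMSO (0%) and Triton X-100 (100%) controls. EH50 interpolated as the concentration giving 50% of the positive-control A540.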

Data set [2] has as its system Meyerozyma guilliermondii. In words: Antifungal activity Candida guilliermondii DSM 11947 by two-fold dilution method. It is filed as functional. The method, boiled down: (§2)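 Serial two-fold broth microdilution MIC per CLSI M27-A3, in RPMI-1640 without bicarbonate, with L-glutamine, 2% glucose and 3.45% MOPS, pH 7.0. Conjugates tested at 512–1 µg mL-1, 5-FC at 64–0.125 µg mL-1. Strains maintained at 30 °C in YPD medium and stored on YPD agar.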

A further data set has as its system Kluyveromyces marxianus. In words: Antifungal activity Candida pseudotropicalis KKP 324 by two-fold dilution method. It is filed as functional. Summed up:
as §2

Another data set concerns Diutina rugosa. In words: Antifungal activity Candida rugosa DSM 2031 by two-fold dilution method. In kind it is functional. Summed up:
as §2

The test system of the next data set is Pichia kudriavzevii. Briefly: Antifungal activity Candida krusei DSM 6128 by two-fold dilution method. In kind it is functional. The method, boiled down: as §2
Data set [3] is described as follows: Induction of hemolysis in human RBC at upto 200 ug/ml incubated for 30 mins by absorbance based microplate reader analysis relative to control. It is filed as toxicity, cell-based, Erythrocyte. The conditions noted are these: human red blood cells (erythrocytes), up to 200 µg/mL. The method, boiled down: as §1
The next data set relates to Nakaseomyces glabratus. Briefly: Antifungal activity Candida glabrata DSM 11226 by two-fold dilution method. In kind it is functional. Summed up:
as §2

For the next data set, the system named is Candida parapsilosis. Briefly: Antifungal activity Candida parapsilosis DSM 5784 by two-fold dilution method. It is filed as functional. The settings on record: Lodderomyces parapsilosis. Summed up: as §2
A further data set deals with Debaryomyces hansenii. In words: Antifungal activity Candida famata DSM 3428 by two-fold dilution method. It is filed as functional. Summed up: as §2
Data set [4] relates to Candida albicans. Briefly: Antifungal activity Candida albicans ATCC 10231 by two-fold dilution method. In kind it is functional. Summed up: as §2
Data set [5] is described as follows: Drug localization in cytoplasm of Candida cells measured after 1 hr by confocal microscopy based analysis. In kind it is ADME, cell-based. Summed up: (§3)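 Candida from overnight YPD culture were washed, grown in RPMI-1640 at 30 °C with shaking from OD660 0.1 to 0.3, then resuspended in PBS to OD660 0.2. Fluorescent conjugate added to 50 µg mL-1 final and incubated at 30 °C, 150 rpm. Samples taken over time, washed 4× in PBS, imaged by confocal microscopy (ex 438, em 527 nm).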

Data set [6] deals with Candida albicans. In words: Antifungal activity Candida albicans ATCC 10231 at 512 ug/ml by two-fold dilution method. It is filed as functional, organism-based. The settings on record: dose 512.0 µg/ml. Summed up: as §2
The nature of data set [7]: Drug uptake in Candida glabrata cells assessed as increase in number of cells emitting green fluorescence measured after 10 to 30 mins by fluorescence based analysis. In kind it is ADME, cell-based. The settings on record: nakaseomyces glabratus; time 10-30 min. The method, boiled down: as §3

Broadly, the HC50 is the concentration that lyses half of the red blood cells. Read a low HC50 as stronger haemolysis. As for `C[C@@H]1[C@H](O)[C@@H](C)/C=C/C=C/C=C/C=C/C=C/C=C/C=C/[C@H](O[C@@H]2O[C@H](C)[C@@H](O)[C@H](N)[C@@H]2O)C[C@@H]2O[C@](O)(C[C@@H](O)C[C@@H](O)[C@H](O)CC[C@@H](O)C[C@@H](O)CC(=O)O[C@H]1C)C[C@H](O)[C@H]2C(=O)O` [AMPHOTERICIN B], the HC50 at 0.5 h in [1] came to 3.46 µg/mL.
What is called MIC is the lowest concentration that inhibits growth of the organism. The low end stands for greater potency, the high end for weaker potency. `CC(=O)Oc1cc(C)cc(C)c1C(C)(C)CC(=O)Oc1ncc(F)c(N)n1`: the minimal inhibitory concentration (MIC) in data set [2] is 16 µg/mL (≈ 42.6 µM); against Kluyveromyces marxianus, 64 µg/mL (≈ 170 µM); against Diutina rugosa, 32 µg/mL (≈ 85.2 µM); against Pichia kudriavzevii it was more than 512 µg/mL; in the data set on Nakaseomyces glabratus, 8 µg/mL (≈ 21.3 µM); against Candida parapsilosis it was 4 µg/mL (≈ 10.7 µM). In addition, the MIC against Debaryomyces hansenii was 8 µg/mL (≈ 21.3 µM); in the data set on Candida albicans [4], 16 µg/mL (≈ 42.6 µM). In addition, in data set [3], the hemolysis at 0.5 h was less than 5%.
Regarding `CCCCCCCC(=O)Oc1cc(C)cc(C)c1C(C)(C)CC(=O)NCCNc1ccc2c3c(cccc13)C(=O)N(CCCC)C2=O`, the Drug uptake entry in [5] and in data set [7] was “Active” throughout. Moreover, the result in the data set with Candida albicans [6] was inactive.
As for `CCCCCCCCCCCC(=O)Oc1cc(C)cc(C)c1C(C)(C)CC(=O)Oc1ncc(F)c(N)n1`, the MIC in data set [2] amounted to 8 µg/mL (≈ 15.5 µM); against Kluyveromyces marxianus, 64 µg/mL (≈ 124 µM); in the data set on Diutina rugosa, 16 µg/mL (≈ 31 µM); in the data set with Pichia kudriavzevii it was 256 µg/mL (≈ 496 µM); against Nakaseomyces glabratus it was 4 µg/mL (≈ 7.76 µM); against Candida parapsilosis, 4 µg/mL (≈ 7.76 µM). Further, the MIC against Debaryomyces hansenii was determined as 4 µg/mL (≈ 7.76 µM); against Candida albicans [4], 8 µg/mL (≈ 15.5 µM). The hemolysis at 0.5 h in [3] was less than 5%.
Turning to `CCCCCCCCCCCCCCCCCC(=O)Oc1cc(C)cc(C)c1C(C)(C)CC(=O)Oc1ncc(F)c(N)n1`, the MIC is 256 µg/mL (≈ 427 µM) in data set [2]; 512 µg/mL (≈ 854 µM) against Kluyveromyces marxianus; more than 512 µg/mL against Diutina rugosa; more than 512 µg/mL against Pichia kudriavzevii; 32 µg/mL (≈ 53.3 µM) against Nakaseomyces glabratus; 128 µg/mL (≈ 213 µM) in the data set on Candida parapsilosis. In addition, the MIC was determined as 256 µg/mL (≈ 427 µM) against Debaryomyces hansenii and 128 µg/mL (≈ 213 µM) in the data set on Candida albicans [4]. In addition, the hemolysis at 0.5 h in data set [3] is less than 5%.
`CCCCCCCCCCCCCCCCCC(=O)Oc1cc(C)cc(C)c1C(C)(C)CC(=O)NCCNc1ccc2c3c(cccc13)C(=O)N(CCCC)C2=O`: in the data set with Candida albicans [6], the result was inactive.
Still for that read-out and setting: in the case of `CCCCCCCCCCCC(=O)Oc1cc(C)cc(C)c1C(C)(C)CC(=O)NCCNc1ccc2c3c(cccc13)C(=O)N(CCCC)C2=O` it was “inactive”; in that of `CCCCN1C(=O)c2cccc3c(NCCNC(=O)CC(C)(C)c4c(C)cc(C)cc4OC(C)=O)ccc(c23)C1=O`, “inactive”.
As to `CCCCCCCC(=O)Oc1cc(C)cc(C)c1C(C)(C)CC(=O)Oc1ncc(F)c(N)n1`, the MIC came to 8 µg/mL (≈ 17.4 µM) in data set [2]; 32 µg/mL (≈ 69.6 µM) against Kluyveromyces marxianus; 16 µg/mL (≈ 34.8 µM) against Diutina rugosa; 128 µg/mL (≈ 279 µM) with Pichia kudriavzevii; 2 µg/mL (≈ 4.35 µM) against Nakaseomyces glabratus; 4 µg/mL (≈ 8.7 µM) against Candida parapsilosis. The MIC against Debaryomyces hansenii is 4 µg/mL (≈ 8.7 µM); in the data set on Candida albicans [4] it was 8 µg/mL (≈ 17.4 µM). Moreover, the hemolysis at 0.5 h in data set [3] was less than 5%.
Take `CCCCCCCCCC(=O)Oc1cc(C)cc(C)c1C(C)(C)CC(=O)Oc1ncc(F)c(N)n1`: the minimal inhibitory concentration (MIC) in [2] was found to be 8 µg/mL (≈ 16.4 µM); with Kluyveromyces marxianus, 32 µg/mL (≈ 65.6 µM); in the data set on Diutina rugosa, 16 µg/mL (≈ 32.8 µM); with Pichia kudriavzevii it was 256 µg/mL (≈ 525 µM); against Nakaseomyces glabratus it was 4 µg/mL (≈ 8.2 µM); against Candida parapsilosis it was 4 µg/mL (≈ 8.2 µM). Also, the MIC against Debaryomyces hansenii and with Candida albicans [4] was 8 µg/mL (≈ 16.4 µM) throughout. The hemolysis at 0.5 h in data set [3] is less than 5%.
Consider `CCCCCCCCCCCCCC(=O)Oc1cc(C)cc(C)c1C(C)(C)CC(=O)Oc1ncc(F)c(N)n1`, for which the MIC in data set [2] stood at 8 µg/mL (≈ 14.7 µM); against Kluyveromyces marxianus, 32 µg/mL (≈ 58.9 µM); against Diutina rugosa, 16 µg/mL (≈ 29.4 µM); in the data set on Pichia kudriavzevii, 512 µg/mL (≈ 942 µM); in the data set with Nakaseomyces glabratus, 2 µg/mL (≈ 3.68 µM); with Candida parapsilosis, 4 µg/mL (≈ 7.36 µM). Moreover, the minimal inhibitory concentration (MIC) in the data set on Debaryomyces hansenii and in the data set on Candida albicans [4] was 4 µg/mL (≈ 7.36 µM) throughout. The compound also returned a hemolysis at 0.5 h in [3] of less than 5%.
Consider `CCCCCCCCCCCCCC(=O)Oc1cc(C)cc(C)c1C(C)(C)CC(=O)NCCNc1ccc2c3c(cccc13)C(=O)N(CCCC)C2=O`, for which the outcome in the data set with Candida albicans [6] was inactive.
Same read-out and setting: for `CCCCCCCCCCCCCCCC(=O)Oc1cc(C)cc(C)c1C(C)(C)CC(=O)NCCNc1ccc2c3c(cccc13)C(=O)N(CCCC)C2=O` the value was “inactive”; for `CCCCCCCCCC(=O)Oc1cc(C)cc(C)c1C(C)(C)CC(=O)NCCNc1ccc2c3c(cccc13)C(=O)N(CCCC)C2=O`, “inactive”.
For `CCCCCCCCCCCCCCCC(=O)Oc1cc(C)cc(C)c1C(C)(C)CC(=O)Oc1ncc(F)c(N)n1`, the MIC in data set [2] is 32 µg/mL (≈ 56 µM); with Kluyveromyces marxianus, 128 µg/mL (≈ 224 µM); in the data set on Diutina rugosa it was 64 µg/mL (≈ 112 µM); against Pichia kudriavzevii, more than 512 µg/mL; against Nakaseomyces glabratus, 8 µg/mL (≈ 14 µM); in the data set on Candida parapsilosis, 8 µg/mL (≈ 14 µM). Besides, the MIC against Debaryomyces hansenii and in the data set on Candida albicans [4] was 16 µg/mL (≈ 28 µM) each time. Also, the hemolysis at 0.5 h in [3] is less than 5%.
In the case of `Nc1nc(=O)[nH]cc1F` [FLUCYTOSINE], the minimum inhibitory concentration (MIC) in data set [2] was 0.5 µg/mL (≈ 3.87 µM); against Kluyveromyces marxianus, 1 µg/mL (≈ 7.75 µM); against Diutina rugosa, 2 µg/mL (≈ 15.5 µM); against Pichia kudriavzevii it was more than 512 µg/mL; against Nakaseomyces glabratus, 0.5 µg/mL (≈ 3.87 µM); in the data set on Candida parapsilosis it was 2 µg/mL (≈ 15.5 µM). For the same compound, the MIC with Debaryomyces hansenii and in the data set with Candida albicans [4] was 1 µg/mL (≈ 7.75 µM) each time.
